Among the data in the RNAGym collection of RNA variant scans (doi:10.1126/science.aae0568) are yeast fitness values, retold here.

Variants at the floor of the assay were thinned out.

B1: tRNA (parent)
chain: GUUCCGUUGGCGUAAUGGUAACGCGUCUCCCUCCUAAGGAGAAGACUGCGGGUUCGAGUCCCGUACGGAACG

The variants in this data set derive from B1. Description: yeast fitness relative to wild type (ratio to wild type); higher = fitter; tRNA-Arg(CCU), competitive growth, 37 C, YPD. A digest of the protocol:
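Variants of the tRNA-Arg(CCU) gene, chemically synthesised with a 3% per-site mutation rate at 69 sites, were placed at the native genomic locus in Saccharomyces cerevisiae. The pooled strains were competed in YPD at 37°C for 24 hours in six parallel replicates. Gene amplicons from the start population and from each end population were read by 100-nucleotide paired-end sequencing. Darwinian fitness relative to wild type came from changes in genotype frequencies; genotypes needed ≥ 100 starting reads, and estimates < 0.5 were set to 0.5.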
Regarding G6C A40G, the yeast fitness stood at 0.767. With G12C C24U, the yeast fitness worked out at 0.651.

As to G9C C62A, the yeast fitness was 0.576. Turning to G23C G68A, the yeast fitness was 0.719. For the variant A15G G17A C33U, the yeast fitness is at most 0.5.

Consider G25A C29U G51C A70U, for which the yeast fitness is at most 0.5. As for U2C C27U C31U U32G C55A G63A, the figure is 0.645; as for A42U C46U, 0.97; as for C5G C30A C34G, at most 0.5. U2C A37U A40C: the yeast fitness was 0.633. Take A21C A57U C66U: the yeast fitness is at most 0.5.

Turning to G10C G41A C62U, the yeast fitness was at most 0.5. Next, C29G A43C C55G: 0.657. As for C22A C49U G51C, the figure is at most 0.5; as for C30G G44C G51C A69U, at most 0.5; as for U8C G12C C61A G67A, at most 0.5. With C30A A42U C49U U59C A69C, the yeast fitness was determined as 0.557. As for C24G G50A C55U A69C A70U, the figure is at most 0.5; as for C24A A42C, 0.713. As for G17C U47G, the figure is at most 0.5; as for C5U U35G U47A G48A, at most 0.5.

Consider G18C C60A, for which the yeast fitness was at most 0.5. Next, U16A G17C A43U A45C C46A C61U: at most 0.5. For C11A A15G C49U, the yeast fitness worked out at 0.55.

As to U3A U59G, the yeast fitness was determined as 0.81.

For the variant C22U U54A C55U, the yeast fitness came out at 0.776. Take U8A U19C C31A U35G A43G U47C G52C G67A: the yeast fitness is 0.575. On to U3A C4G G68A, for which the yeast fitness was at most 0.5.

As to C11A U13A C31G A65C, the yeast fitness was at most 0.5. As for C5U G44C A69U, the figure is 0.815; as for U2G G39C, 0.715. Next, U2C C11A C22G U53G: at most 0.5. Next, G44C U47C G58A: 0.766; C5A A70G: 0.922.

As for A15G U35G A43G C66U, the yeast fitness was at most 0.5. On to A15G C46G C61G A65G, for which the yeast fitness was determined as 0.756.

For G6C G52A, the yeast fitness worked out at 0.683. Next, A36U G48C: 0.648. Next, G6C G41C C62U: at most 0.5; G9C C24U G48C G51A: at most 0.5; U7C C30U C61A: at most 0.5. For the variant C5U C22U C27U C33U, the yeast fitness was at most 0.5. As to G12A G38C C49U C62U A69U, the yeast fitness turned out to be 0.973. With C4G C24G G41C, the yeast fitness is at most 0.5. As for U59A C66A, the figure is 0.63; as for A14U C24G A57C, at most 0.5; as for A36C C55U C60G, 0.781. Next, G9A C27G C34U: at most 0.5; C29A C33G C61U C66U: at most 0.5. Next, C29U A43C A69U: 0.673. For G17A C31G, the yeast fitness was found to be 0.85.

Consider U8C U16A A21G, for which the yeast fitness is at most 0.5.

As to A15U A40G C46U, the yeast fitness amounted to 0.697.

On to A20C U32A C34G A57C C66U, for which the yeast fitness was at most 0.5.

Consider U2G G17A G23A G38C A40G, for which the yeast fitness stood at 0.694. As for C5A U7C C34U C66U, the figure is at most 0.5; as for U8A C30U G63A, at most 0.5; as for G6C A15C C31G C33G C55U C61U, at most 0.5. As for A40C A57G C61G, the figure is at most 0.5. Next, U7A U8A G25A G67C: at most 0.5.

Consider C5U A45C C61G, for which the yeast fitness came out at 0.536. As for A36C C49A U64C, the figure is 0.767. As for G9A G25A A43G A65U, the figure is at most 0.5. G18C C62G G67U: the yeast fitness was at most 0.5. Next, U47C A70G: 1.03; U28C A42G: 0.913. In the case of U2C C29U C46G G51A G52C, the yeast fitness was 0.557. Next, G10A A42C A43C C66A: at most 0.5.

Take G17C U28G C29U A37C A65C: the yeast fitness is at most 0.5. Next, C11G G56A: 0.721.

On to C27G C30U G67A A70G, for which the yeast fitness was at most 0.5. As to A21U C24G U28A U59A, the yeast fitness was at most 0.5. As for U2A C11U, the figure is 0.894; as for A45G U47G, 0.756. Next, A20C C30G C33G: at most 0.5; U16A C46G A57G C61A: at most 0.5; C4U U8A U32G U35A C62U A69C: at most 0.5.

On to U19A C30U C31A G58A G67C, for which the yeast fitness was at most 0.5.

On to C11G G48A C49G, for which the yeast fitness amounted to 0.587. Next, U28A A69U: 0.749; C24A U32C C62U: at most 0.5; G6A C11G A21G C27G C29U U35G: at most 0.5.

For the variant C22A C27G G41A C62A, the yeast fitness is 0.655.

With C24G C29U C49U, the yeast fitness was at most 0.5. For the variant U7C A43G U47C U59C, the yeast fitness is at most 0.5. Next, U28C A70U: 0.87. As for G12C C22U A40C G52C G67A, the figure is at most 0.5; as for C5G A20G C62U C66G, 0.663. Next, U28C C33G G38A: at most 0.5; C11A A15U A20C: at most 0.5. Take C5G A21G C24U G68A: the yeast fitness was determined as 0.71. As for C5U U13C C24G U26C A37G U54G C61G, the figure is 0.575; as for U2C A20C C27U, 0.838; as for U26C A43U G50A G68A, at most 0.5.

Take A14G C27G U54C: the yeast fitness was at most 0.5. As for U3A G17C C29U, the figure is at most 0.5; as for C5U C55G C61A, at most 0.5; as for A14G G52A, 0.631. As for C11G C27U U28A, the figure is 0.537; as for C11G A15C G48C C55G G67C A70U, at most 0.5; as for U8A C24G G48C C49U U64A, at most 0.5. As for U26A C49G G67C, the figure is at most 0.5; as for C5U C29A G39C G50A G63A A69C, at most 0.5. Take C30G A37C C46G A69C: the yeast fitness was 0.571.

Consider A43U C49G A69C, for which the yeast fitness was found to be 0.512.

Consider C11G A15C, for which the yeast fitness was found to be 0.528.

With C33A A37U C55U A57C G58C, the yeast fitness is at most 0.5. As for C60G C66G A70C, the figure is at most 0.5; as for G18A G39U G48A C61G, at most 0.5; as for U13A U28C, 0.992.

G9C C29U A70C: the yeast fitness was at most 0.5. Regarding A36G G56A G58C, the yeast fitness was 0.694. As for U2G C30A U35G G51C, the figure is at most 0.5; as for U19A C24A C30G C34U G52C, at most 0.5; as for G39A G44A G50A G63C, at most 0.5. Next, U7A U8G A69C: at most 0.5; U2C G48C: 1.11. As for A36G G48A, the figure is 0.991. For C31A A43U U54A, the yeast fitness is at most 0.5. Next, U3C G38C A40G: 0.501; C24G A42G A57G: at most 0.5; U7A C55A A65C: at most 0.5. In the case of G51A G58A A65U, the yeast fitness was found to be 0.713. As for C22U A57G C60A, the figure is at most 0.5. As for C46G U54G, the figure is 0.527; as for A42U U47C C62U, 0.628; as for U3C A15G C60G C62U, at most 0.5. As for G6A C22G C33A A36C A43G C55G, the figure is at most 0.5; as for U13C C27A C61A, at most 0.5; as for C5G C24U U26C C31U, 0.749. With C5A C24G U26A C29G U32A G48A C66G G67U, the yeast fitness was at most 0.5. Regarding A36C C55U G68C, the yeast fitness was at most 0.5.

As to G48A C49U C62U A69U, the yeast fitness is 0.553. Next, A37C C55G G63A: at most 0.5; G17A C55U: 0.681. As for A20G U47C G50C, the figure is at most 0.5. As for U7C A21G, the figure is 0.761. As to U2C U19G U28G, the yeast fitness is at most 0.5. For the variant C5G U7C G10A C29G, the yeast fitness is at most 0.5. With G9A A14U C46G C55U A69C, the yeast fitness is at most 0.5. Next, A20C C24G C33G A42U A57C G67C: 0.645; G10A G12A G68C: at most 0.5; A21G C62U: 0.924. Turning to G12C C29U A42U U47C C62U, the yeast fitness is at most 0.5.

Consider U53C C66U, for which the yeast fitness was 0.814. For G9A G12C A14C, the yeast fitness worked out at 0.535. As for C22G U47G C66U A69C, the figure is at most 0.5; as for C11U C46G G51A C55U G63U, at most 0.5; as for C31A A37U C49A C55U, at most 0.5. As for A20U A21G C27G, the figure is at most 0.5. C4U G12A U16A G51A U54A: the yeast fitness was at most 0.5. Consider C22G C24G C55G, for which the yeast fitness is at most 0.5.

In the case of U8A U26C G52C, the yeast fitness is at most 0.5. Next, C22U A36C A65G: 0.564; U32C C46U: 0.862. As for U8C G9C A21C C24G G38A, the figure is 0.74; as for A40G G52C C66G, at most 0.5; as for C4A C55G C61U, at most 0.5.

With C31U C33U A42C C49U A65C, the yeast fitness was at most 0.5. As for C5U A21G U28C A36G C55A, the figure is at most 0.5; as for C11G C24U U28C C55G, at most 0.5. U8C G48A C55A G58C: the yeast fitness was at most 0.5. Next, A21C C34G G48C: at most 0.5; C11U U28G C30A: at most 0.5. As for U8A U16G C30U C33G A37C A43G, the figure is at most 0.5; as for C5U U26A, 0.915; as for U8G G17A A20C C22G C29G C34G A70G, at most 0.5.
